Assay results from article PMC11871391 (Journal of Diabetes Investigation, 2024).

What was measured:
individuals with T1D = settings: trials with degludec in T1D; cited from earlier work
[1] = tested on: Japanese individuals with type 1 diabetes; assay: Safety evaluation during treatment periods; type: in vivo, human; settings: Japanese T1D; for rate of nocturnal Level 2 hypoglycemia / rate of overall Level 2 hypoglycemia (plasma glucose <3.0 mmol/L): glucose clamps excluded; for rate of overall Level 2 hypoglycemia (plasma glucose <3.0 mmol/L): from SMPG
Outline: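 Randomized crossover in Japanese adults with T1D: once-weekly test insulin for 8 weeks and once-daily glargine U100 for 14 days, both with bolus aspart. Safety covered AEs, vital signs, ECG, physical exam and laboratory tests, with clinically significant findings recorded as AEs. Hypoglycemia (Level 2, <3.0 mmol/L; Level 3, severe) and hyperglycemia (>16.7 mmol/L) were identified from SMPG. Events were expressed per patient-year of exposure and summarized descriptively.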

insulin receptor = settings: cited from earlier work
[2] = White individuals; cited from earlier work
[3] = type: in vivo, human; settings: weekly dosing interval at steady state, Japanese T1D
Outline: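 Japanese adults (20–64 y) with T1D got subcutaneous thigh doses once weekly around 20:00 for 8 weeks. The constant weekly dose was seven times the run-in daily glargine U100 dose, with glargine top-up in weeks 1–2. Blood was sampled from the first dose to 35 days after the last. Total serum drug (albumin-bound plus unbound) was measured by validated specific immunoassay. AUC was by linear trapezoid over 0–168 h; t½ was log(2)/λz by linear regression.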

[4] = tested on: Japanese individuals with type 1 diabetes; type: in vivo, human; settings: weekly dosing interval at steady state, Japanese T1D
Outline: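 Steady-state clamps (target 6.7 mmol/L) ran 24–48 h and 150–168 h after the final weekly dose. Before the clamp, glucose had to stay within ±20% from 60 to 30 min prior, within ±10% in the last 30 min, and fluctuate ≤0.3 mmol/L in the final 10 min. GIR was Loess-smoothed (factor 0.25). A per-participant PK/PD model simulated the daily effect across the full week.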

Substance | rate of clinically significant or severe hypoglycemia previously reported (individuals with T1D) | rate of hyperglycemia (plasma glucose >16.7 mmol/L) [1] [episodes per PYE] | severe (Level 3) hypoglycemic episodes [1] | rate of nocturnal Level 2 hypoglycemia [1] [episodes per PYE] | rate of overall Level 2 hypoglycemia (plasma glucose <3.0 mmol/L) [1] [episodes per PYE] | affinity for the insulin receptor (insulin receptor) | half-life [2] | day of maximum exposure [3] | day of maximum glucose-lowering effect [4]
insulin degludec | 42.5–88.3 episodes per PYE |  |  |  |  |  |  |  | 
insulin glargine U100 [reference compound] |  | 36.5 | no severe (Level 3) hypoglycemic episodes | 9.4 | 30.6 |  |  |  | 
insulin icodec |  | 33.6 | no severe (Level 3) hypoglycemic episodes | 7.8 | 37.3 | low affinity | approximately 1 week | Day 1 | Day 2
